From PubChem BioAssay AID624010 (Broad Institute, 2012)

Molecular target: Scavenger receptor class B member 1 (Mus musculus) (UniProt Q61009)
Assay: inhibition of C384S mSR-BI lipid uptake – cell-based, C384S mutant, scintillation, dry powder, mechanism study for SR-BI HDL uptake inhibitor project, dose response (AID 624010)
Details: CHO ldlA C384S mSR-BI, [3H]CE-HDL uptake
Outline: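 Assay system: CHO cells without LDL receptor, expressing C384S mutant mouse SR-BI. Medium: Ham's F12K with 0.5% fatty-acid-free BSA and 0.5% DMSO. Probe or stimulus: [3H]CE-HDL. Incubation: 1 h compound preincubation, then 2 h HDL uptake, 37 °C. Measured by: scintillation counting of [3H] label. Control set: unlabeled HDL excess (40-fold) and no-compound wells.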

Chain of Scavenger receptor class B member 1 (Mus musculus) (Q61009 whole entry C384S): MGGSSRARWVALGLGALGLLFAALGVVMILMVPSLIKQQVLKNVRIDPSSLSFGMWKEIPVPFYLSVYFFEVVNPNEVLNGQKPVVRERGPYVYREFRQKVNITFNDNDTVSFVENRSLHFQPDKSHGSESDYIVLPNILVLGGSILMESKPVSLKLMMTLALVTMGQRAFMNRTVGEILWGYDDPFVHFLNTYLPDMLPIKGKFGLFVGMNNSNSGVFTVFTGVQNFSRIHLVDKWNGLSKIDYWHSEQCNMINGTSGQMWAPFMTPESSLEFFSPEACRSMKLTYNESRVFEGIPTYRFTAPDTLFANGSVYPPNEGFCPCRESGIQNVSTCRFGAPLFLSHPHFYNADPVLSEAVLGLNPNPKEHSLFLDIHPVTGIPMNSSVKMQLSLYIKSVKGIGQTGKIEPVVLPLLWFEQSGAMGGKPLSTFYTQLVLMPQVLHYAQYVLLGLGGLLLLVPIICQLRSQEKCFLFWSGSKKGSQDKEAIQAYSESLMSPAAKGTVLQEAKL

**Q.** How did the AC50 turn out when CC(C)NC(=O)Nc1ccc2c(c1)C(=O)N([C@H](C)CO)C[C@@H](C)[C@H](CN(C)S(=O)(=O)c1ccc(Cl)cc1)O2 was run?
**A.** 500 nM
